Measured values gathered from unrelated publications.
Protocols differ between the studies behind these lines.
Target: Ephrin type-B receptor 1 (EPHB1, Homo sapiens, UniProt P54762)

The remaining activity of `Oc1cccc(-c2nc(N3CCOCC3)c3oc4ncccc4c3n2)c1` is reported as 131% (enzyme activity, inhibitor; 10 µM).
`C#Cc1cccc(Nc2ncnc3cc(OCCOC)c(OCCOC)cc23)c1` has a remaining signal of 100% (cell-free assay; 0.5 µM).
With `CCN(CC)c1ccc(C2=NNC(=O)CC2C)cc1[N+](=O)[O-]` (stereo not shown) the remaining activity was 97% (enzyme activity, inhibitor; 10 µM).
For `COc1cc(-c2cc(-c3ccc(N4CCNCC4)cc3)cnc2C)cc(OC)c1OC`, the inhibition was 5% (enzyme activity, inhibitor; 0.1 µM).
For `COc1cc2ncnc(Nc3ccc(Oc4ccccc4)cc3C)c2cc1OC`, the inhibition was 6% (enzyme activity, inhibitor; 1 µM).
The remaining binding of `C[C@@H]1CN(c2cc(-c3n[nH]c4ccc(OC5(C)CC5)cc34)ncn2)C[C@H](C)O1` is reported as 83% (cell-free assay, competition with immobilised ligand; 0.1 µM).
With `Clc1ccc(Nc2nnc(Cc3ccncc3)c3ccccc23)cc1` the remaining signal was 107% (cell-free assay; 0.5 µM).
For `O=C(Nc1cnn(-c2csc(C(=O)NC3COC3)c2)c1)Nc1c(F)cccc1Cl`, the remaining activity was 96.1% (enzyme activity, inhibitor; 5 µM).
`C=CC(=O)Nc1cc(Nc2nccc(Nc3cc(Cl)c(F)cc3C(C)(C)O)n2)c(OC)cc1N1CC[C@@H](N(C)C)C1` has an inhibition of 24% (enzyme activity, inhibitor; 1 µM).
`CCCOc1ccc(OC)c(F)c1C(=O)c1ccc(C(=O)N[C@@H]2CNC[C@H]2NC(=O)c2ccc3[nH]ncc3c2)cc1` gave a remaining activity of 42% (enzyme activity, inhibitor; 10 µM).
The remaining signal of `O=C1NC(=O)c2cc(Nc3ccc(F)cc3)c(Nc3ccc(F)cc3)cc21` is reported as 103% (cell-free assay; 0.5 µM).
`CNC(=O)c1cc2c(Oc3ccc(NC(=O)C4(C(=O)Nc5ccc(F)cc5)CC4)cc3)ccnc2cc1OC` gave an inhibition of 99% (enzyme activity, inhibitor, radiometric; 1 µM).
`CCN(CC)CCNC(=O)c1c(C)[nH]c(/C=C2\C(=O)Nc3ccc(F)cc32)c1C` has an inhibition of 34% (enzyme activity, inhibitor; 0.3 µM).
`Cc1cnc(NC2CCOCC2)nc1-n1cnc(C(=O)NC(CN)c2cc(F)cc(Cl)c2)c1` (stereo not shown) gave a remaining activity of 125% (enzyme activity, inhibitor, radiometric; 1 µM).
`CC(=O)c1c(NS(C)(=O)=O)c2cc(-c3ccc(Cl)cc3)c(-c3ccc(Cl)cc3Cl)nc2n(C)c1=O` gave a remaining binding of 100% (cell-free assay, competition with immobilised ligand; 1 µM).
`FC(F)c1nc2ccccc2n1-c1nc(N2CCOCC2)nc(N2CCOCC2)n1` has a remaining activity of 96% (enzyme activity, inhibitor; 10 µM).
For `O=C(N1CCS(=O)(=O)CC1)N1C[C@H](c2ccc(OC(F)(F)F)cc2)C[C@H](c2nc(C3CC3)no2)C1`, the remaining binding was 100% (cell-free assay, competition with immobilised ligand; 1 µM).
The inhibition of `Cc1ccc(Nc2nccc(N(C)c3ccc4c(C)n(C)nc4c3)n2)cc1S(N)(=O)=O` is reported as 63% (enzyme activity, inhibitor; 10 µM).
For `Cc1c(NC(=O)c2cc(C(N)=O)nc3cc(F)ccc23)c(C(F)(F)F)nn1Cc1ccc(C#N)cc1`, the remaining binding was 66% (cell-free assay, competition with immobilised ligand; 1 µM).
With `CC(C)(C)c1nc2c(s1)c1nc(N)ncc1c1ccc(NS(=O)(=O)c3c(F)cccc3F)c(F)c12` the remaining activity was 76% (enzyme activity, inhibitor, radiometric; 1 µM).
For `O=C(Nc1ccc(Oc2ccc(F)cc2)cc1)N1CCc2ncccc2[C@H]1c1ccc(F)cc1`, the remaining binding was 100% (cell-free assay, competition with immobilised ligand; 1 µM).
The remaining signal of `N#CCCc1ccc2c(c1)-c1[nH]c3ccc([N+](=O)[O-])cc3c1CC(=O)N2` is reported as 99.1% (cell-free assay; 0.5 µM).
`O=C(NC[C@@H]1[C@H]2CN(C(=O)OCc3cc(C(F)(F)F)cc(C(F)(F)F)c3)C[C@@H]12)c1ccc2[nH]nnc2c1` has a remaining binding of 100% (cell-free assay, competition with immobilised ligand; 1 µM).
The remaining activity of `COc1cc(Nc2cnc(C#N)c(O[C@H](C)CN(C)C)n2)ncc1-c1cnn(C)c1` is reported as 100% (enzyme activity, inhibitor, radiometric; 1 µM).
`CCC(=N\O)/C(C)=C/c1ccc(F)cc1` has a remaining binding of 100% (cell-free assay, competition with immobilised ligand; 1 µM).
`CCCS(=O)(=O)Nc1ccc(F)c(C(=O)c2c[nH]c3ncc(-c4ccc(Cl)cc4)cc23)c1F` gave an inhibition of less than 10% (enzyme activity, inhibitor; 1 µM).
`CC(C)CC(=O)N1CCc2nc(-c3ccc(Br)cc3)nc(N(C)Cc3ccccc3)c2C1` has a remaining binding of 100% (cell-free assay, competition with immobilised ligand; 0.1 µM).
`Cc1ccc(C(=O)Nc2ccc(CN3CCN(C)CC3)c(C(F)(F)F)c2)cc1C#Cc1cnc2cccnn12` has a remaining signal of 29% (cell-free assay; 23.5 nM).
